In ChEMBL document CHEMBL6127098, “Discovery of Oral Degraders of the ROS1 Fusion Protein with Potent Activity against Secondary Resistance Mutations” (J Med Chem, 2024):
Blank lines part the entries; values can stand above or below the compound they belong to. The source made the active and inactive calls. The rule behind the calls is not given here.

Experiments:
BaF3 [1] = test: Antiproliferative activity against mouse BaF3 cells expressing CD74-ROS1 incubated for 72 hrs by Alamar blue reagent based plate reader assay; assay type: functional, cell-based; conditions: BaF3, 72 h
Procedure, shortened: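 Ba/F3 cells stably expressing CD74- or SLC34A2-ROS1 fusions (wild type or mutant), made by retroviral transduction, selected with puromycin, and grown without IL-3 for ≥2 weeks. Alamar Blue added for 4 h. IC50 from sigmoidal nonlinear regression; mean ± SD of triplicate experiments.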

[2] = PROTAC activity at CRBN/ROS1 in mouse BaF3 cells assessed as ROS1 degradation by immunoblotting assay; assay type: cell-based
Procedure, shortened: (§1)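 IL-3-independent Ba/F3 cells expressing CD74-ROS1 variants were treated with compound. ROS1 and phospho-ROS1 were quantified by capillary immunoassay (WES) in duplicate experiments. DC50 is the concentration that lowers ROS1 or p-ROS1 by 50%; Dmax is the maximal degradation.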

BaF3 [3] = test: PROTAC activity at CRBN/ROS1 in mouse BaF3 cells assessed as maximum ROS1 degradation by immunoblotting assay relative to control; assay type: cell-based; procedure, shortened: as §1
[4] = Inhibition of ROS1-S1986F-G2032R-L2086F mutant/CD74 (unknown origin) expressed in mouse BaF3 cells; assay type: cell-based, Homo sapiens
BaF3 [5] = test: Antiproliferative activity against mouse BaF3 cells harboring ROS1 G2032R mutant incubated for 72 hrs by Alamar blue reagent based plate reader assay; conditions: BaF3, 72 h
[6] = Inhibition of ROS1-G2032R-F2075C mutant/SLC34A2 (unknown origin) expressed in mouse BaF3 cells; assay type: cell-based, Homo sapiens
[7] = Inhibition of ROS1-V2098I mutant/SLC34A2 (unknown origin) expressed in mouse BaF3 cells; assay type: cell-based, Homo sapiens
CD74-ROS1 = CD74-ROS1 (Homo sapiens, UniProt P08922); test: Inhibition of ROS1/CD74 (unknown origin) expressed in mouse BaF3 cells; assay type: cell-based
CD74-ROS1, sequence (P04233 whole entry): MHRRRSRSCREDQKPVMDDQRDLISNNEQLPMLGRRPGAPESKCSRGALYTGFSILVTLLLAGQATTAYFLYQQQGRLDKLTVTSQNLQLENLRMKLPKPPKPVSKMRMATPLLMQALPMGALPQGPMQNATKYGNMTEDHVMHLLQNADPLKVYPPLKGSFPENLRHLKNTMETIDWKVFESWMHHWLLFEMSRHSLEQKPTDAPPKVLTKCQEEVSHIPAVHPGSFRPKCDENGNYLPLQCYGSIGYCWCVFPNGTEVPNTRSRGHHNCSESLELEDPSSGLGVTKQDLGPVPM
CD74-ROS1, sequence (P08922 whole entry): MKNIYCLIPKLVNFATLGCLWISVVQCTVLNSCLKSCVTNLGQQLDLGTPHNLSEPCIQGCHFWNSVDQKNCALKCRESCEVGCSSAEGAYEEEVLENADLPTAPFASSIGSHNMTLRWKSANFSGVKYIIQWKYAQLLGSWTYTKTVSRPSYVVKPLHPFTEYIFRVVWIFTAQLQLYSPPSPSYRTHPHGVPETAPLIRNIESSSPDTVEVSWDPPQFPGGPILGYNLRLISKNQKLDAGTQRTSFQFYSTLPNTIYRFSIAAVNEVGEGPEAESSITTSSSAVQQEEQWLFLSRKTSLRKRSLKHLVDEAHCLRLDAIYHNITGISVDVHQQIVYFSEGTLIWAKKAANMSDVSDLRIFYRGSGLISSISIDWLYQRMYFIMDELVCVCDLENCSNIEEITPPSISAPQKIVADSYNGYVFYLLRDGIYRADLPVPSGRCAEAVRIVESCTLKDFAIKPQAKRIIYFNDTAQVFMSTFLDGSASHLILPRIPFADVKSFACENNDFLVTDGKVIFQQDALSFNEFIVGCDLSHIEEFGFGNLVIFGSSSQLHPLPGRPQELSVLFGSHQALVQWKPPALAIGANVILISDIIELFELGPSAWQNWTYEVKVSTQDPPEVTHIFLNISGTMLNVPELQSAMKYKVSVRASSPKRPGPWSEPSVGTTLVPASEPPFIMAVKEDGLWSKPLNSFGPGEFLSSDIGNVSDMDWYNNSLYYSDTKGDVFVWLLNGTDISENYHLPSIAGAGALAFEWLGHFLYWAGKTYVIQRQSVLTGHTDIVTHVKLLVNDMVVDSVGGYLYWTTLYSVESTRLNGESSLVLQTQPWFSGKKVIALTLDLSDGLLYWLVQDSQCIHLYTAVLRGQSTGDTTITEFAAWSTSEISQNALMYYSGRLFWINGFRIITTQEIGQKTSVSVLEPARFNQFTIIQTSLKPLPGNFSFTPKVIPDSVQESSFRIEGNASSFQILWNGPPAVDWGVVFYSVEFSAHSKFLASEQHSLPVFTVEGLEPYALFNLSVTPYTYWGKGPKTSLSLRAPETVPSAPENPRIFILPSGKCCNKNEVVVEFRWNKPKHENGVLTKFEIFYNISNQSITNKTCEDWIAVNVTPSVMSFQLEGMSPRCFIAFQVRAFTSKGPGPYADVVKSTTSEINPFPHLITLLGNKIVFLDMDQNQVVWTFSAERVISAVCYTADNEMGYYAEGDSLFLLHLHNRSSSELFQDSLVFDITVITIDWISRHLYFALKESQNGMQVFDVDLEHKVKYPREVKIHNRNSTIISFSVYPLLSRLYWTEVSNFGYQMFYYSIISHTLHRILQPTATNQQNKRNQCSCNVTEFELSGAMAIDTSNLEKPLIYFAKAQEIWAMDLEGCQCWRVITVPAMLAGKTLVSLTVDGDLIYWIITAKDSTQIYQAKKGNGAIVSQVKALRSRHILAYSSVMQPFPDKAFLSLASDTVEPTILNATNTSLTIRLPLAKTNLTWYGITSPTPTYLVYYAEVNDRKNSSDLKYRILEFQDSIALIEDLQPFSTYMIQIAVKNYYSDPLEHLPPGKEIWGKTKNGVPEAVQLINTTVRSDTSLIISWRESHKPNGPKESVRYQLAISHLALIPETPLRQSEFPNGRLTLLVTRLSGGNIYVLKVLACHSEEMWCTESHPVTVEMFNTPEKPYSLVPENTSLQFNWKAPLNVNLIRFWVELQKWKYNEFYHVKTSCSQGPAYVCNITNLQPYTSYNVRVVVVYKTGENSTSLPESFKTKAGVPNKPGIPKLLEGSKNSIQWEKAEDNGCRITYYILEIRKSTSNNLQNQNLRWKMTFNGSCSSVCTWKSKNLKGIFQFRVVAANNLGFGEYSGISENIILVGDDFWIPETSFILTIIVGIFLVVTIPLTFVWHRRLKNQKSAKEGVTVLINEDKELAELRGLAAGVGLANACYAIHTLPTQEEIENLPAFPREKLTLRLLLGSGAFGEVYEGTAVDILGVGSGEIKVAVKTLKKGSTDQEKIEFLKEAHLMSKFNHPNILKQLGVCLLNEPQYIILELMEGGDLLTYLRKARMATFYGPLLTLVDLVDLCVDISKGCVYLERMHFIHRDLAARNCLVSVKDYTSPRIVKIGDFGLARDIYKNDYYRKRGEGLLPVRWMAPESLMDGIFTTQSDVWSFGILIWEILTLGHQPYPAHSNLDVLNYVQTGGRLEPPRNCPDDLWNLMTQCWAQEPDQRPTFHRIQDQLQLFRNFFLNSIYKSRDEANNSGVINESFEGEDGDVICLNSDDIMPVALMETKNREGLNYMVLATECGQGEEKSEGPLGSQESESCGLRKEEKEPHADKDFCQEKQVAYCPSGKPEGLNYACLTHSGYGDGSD

BaF3 [8] = test: Induction of ROS1 degradation in mouse BaF3 cells assessed as reduction in ROS1 level by Western blotting analysis; assay type: cell-based; procedure, shortened: as §1
BaF3 [9] = test: Induction of ROS1 L2026M degradation in mouse BaF3 cells assessed as reduction in ROS1 level by Western blotting analysis; assay type: cell-based; procedure, shortened: as §1
BaF3 [10] = test: Induction of ROS1 D2033N degradation in mouse BaF3 cells assessed as reduction in ROS1 level by Western blotting analysis; assay type: cell-based; procedure, shortened: as §1
BaF3 [11] = test: Induction of ROS1 G2032R degradation in mouse BaF3 cells assessed as reduction in ROS1 level by Western blotting analysis; assay type: cell-based; procedure, shortened: as §1
BaF3 [12] = test: Induction of ROS1 G2032R/F2075V degradation in mouse BaF3 cells assessed as reduction in ROS1 level by Western blotting analysis; assay type: cell-based; procedure, shortened: as §1
BaF3 [13] = test: Induction of ROS1 degradation in mouse BaF3 cells assessed as reduction in p-ROS1 level by Western blotting analysis; assay type: cell-based; procedure, shortened: as §1
BaF3 [14] = test: Induction of ROS1 L2026M degradation in mouse BaF3 cells assessed as reduction in p-ROS1 level by Western blotting analysis; assay type: cell-based; procedure, shortened: as §1
BaF3 [15] = test: Induction of ROS1 D2033N degradation in mouse BaF3 cells assessed as reduction in p-ROS1 level by Western blotting analysis; assay type: cell-based; procedure, shortened: as §1
BaF3 [16] = test: Induction of ROS1 G2032R degradation in mouse BaF3 cells assessed as reduction in p-ROS1 level by Western blotting analysis; assay type: cell-based; procedure, shortened: as §1
BaF3 [17] = test: Induction of ROS1 G2032R/F2075V degradation in mouse BaF3 cells assessed as reduction in p-ROS1 level by Western blotting analysis; assay type: cell-based; procedure, shortened: as §1
[18] = target: Proto-oncogene tyrosine-protein kinase ROS (Homo sapiens, UniProt P08922); test: Induction of ROS1 (unknown origin) degradation by Western blotting analysis
Proto-oncogene tyrosine-protein kinase ROS, sequence (P08922 whole entry): as above
Procedure, shortened: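 Ba/F3 cells stably expressing CD74-ROS1 (retroviral transduction, puromycin-selected, IL-3 withdrawn at least 2 weeks before use) were grown in RPMI with 10% FBS and treated with compound diluted from DMSO stock in RPMI. Total ROS1 and p-ROS1 were quantified by WES capillary immunoblot in duplicate experiments. DC50 is the concentration that reduces protein by 50%, and Dmax is the maximal degradation.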

[19] = Induction of FLT3 (unknown origin) degradation by Western blotting analysis; design: species or system Homo sapiens
[20] = Induction of ERBB4 (unknown origin) degradation by Western blotting analysis; design: species or system Homo sapiens
[21] = Induction of CLK1 (unknown origin) degradation by Western blotting analysis; design: species or system Homo sapiens
[22] = Induction of LTK (unknown origin) degradation by Western blotting analysis; design: species or system Homo sapiens
NCI-H2228 [23] = test: Induction of FAK degradation in human NCI-H2228 cells at 100 nM incubated for 24 hrs by proteomics analysis; assay type: cell-based
Procedure, shortened: (§2)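 Lysates in RIPA with protease/phosphatase inhibitors, protein measured by BCA, trypsin-digested and TMT-labelled. Relative abundance taken as the ratio of TMT reporter ions in degrader-treated versus inhibitor-treated cells.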

NCI-H2228 [24] = test: Induction of ALK degradation in human NCI-H2228 cells at 100 nM incubated for 24 hrs by proteomics analysis; assay type: cell-based; procedure, shortened: as §2
NCI-H2228 [25] = test: Induction of FER degradation in human NCI-H2228 cells at 100 nM incubated for 24 hrs by proteomics analysis; assay type: cell-based; procedure, shortened: as §2

IC50 (BaF3 [1]): 9.5 nM
DC50 [2]: 11 nM
SMILES: COc1cc(N2CCN(CC3CCN(c4ccc5c(c4)CN(C4CCC(=O)NC4=O)C5=O)CC3)CC2)ccc1Nc1ncc(Cl)c(Nc2ccccc2P(C)(C)=O)n1 (stereo unspecified)
Emax (BaF3 [3]): 93%

IC50 [4]: > 2000 nM
SMILES: COc1cc(N2CCC(N3CCN(C)CC3)CC2)ccc1Nc1ncc(Cl)c(Nc2ccccc2P(C)(C)=O)n1 [BRIGATINIB]

IC50 (BaF3 [1]): 113 nM
IC50 (BaF3 [5]): 1040 nM
DC50 [2]: 108 nM
SMILES: COc1cc(N2CCC(N3CCN(C4CN(c5cccc6c5C(=O)N(C5CCC(=O)NC5=O)C6=O)C4)CC3)CC2)ccc1Nc1ncc(Cl)c(Nc2ccccc2P(C)(C)=O)n1 (stereo unspecified)
Emax (BaF3 [3]): 77%

IC50 [6]: > 2000 nM
IC50 [4]: > 2000 nM
SMILES: C[C@H]1CNC(=O)c2cnn3ccc(nc23)N[C@H](C)c2cc(F)ccc2O1 [REPOTRECTINIB]

IC50 (BaF3 [1]): 41 nM
IC50 (BaF3 [5]): 244 nM
DC50 [2]: 56 nM
SMILES: COc1cc(N2CCC(N3CCN(CC4CN(c5cccc6c5C(=O)N(C5CCC(=O)NC5=O)C6=O)C4)CC3)CC2)ccc1Nc1ncc(Cl)c(Nc2ccccc2P(C)(C)=O)n1 (stereo unspecified)
Emax (BaF3 [3]): 79%

DC50 [2]: 45 nM
SMILES: Cc1cc(Nc2ncc(Cl)c(Nc3ccccc3S(=O)(=O)C(C)C)n2)c(OC(C)C)cc1C1CCN(C2CCN(C3CN(c4ccc5c(c4)C(=O)N(C4CCC(=O)NC4=O)C5=O)C3)CC2)CC1 (stereo unspecified)

IC50 [7]: 1.5 nM
IC50 [4]: > 2000 nM
SMILES: C[C@H]1Oc2cc(cnc2N)-c2c(nn(C)c2C#N)CN(C)C(=O)c2ccc(F)cc21 [LORLATINIB]

DC50 [2]: 3.8 nM
IC50 (CD74-ROS1): 1.6 nM
DC50 [18]: 3.8 nM
DC50 [19]: > 1000 nM
DC50 [20]: > 1000 nM
DC50 [21]: > 1000 nM
DC50 [22]: > 1000 nM
SMILES: COc1cc(N2CCC(N3CCN(CC4CCN(c5ccc6c(c5)CN(C5CCC(=O)NC5=O)C6=O)CC4)CC3)CC2)ccc1Nc1ncc(Cl)c(Nc2ccccc2P(C)(C)=O)n1 (stereo unspecified)
Activity (BaF3 [8]): Dose-Dependent Effect
Activity (BaF3 [9]): Dose-Dependent Effect
Activity (BaF3 [10]): Dose-Dependent Effect
Activity (BaF3 [11]): Dose-Dependent Effect
Activity (BaF3 [12]): Dose-Dependent Effect
Activity (BaF3 [13]): Dose-Dependent Effect
Activity (BaF3 [14]): Dose-Dependent Effect
Activity (BaF3 [15]): Dose-Dependent Effect
Activity (BaF3 [16]): Dose-Dependent Effect
Activity (BaF3 [17]): Dose-Dependent Effect
Activity (NCI-H2228 [23]): Active
Activity (NCI-H2228 [24]): Active
Activity (NCI-H2228 [25]): Active

IC50 (BaF3 [1]): 11.2 nM
IC50 (BaF3 [5]): 87 nM
DC50 [2]: 6 nM
SMILES: COc1cc(N2CCC(N3CCN(CC4CCN(c5cccc6c5C(=O)N(C5CCC(=O)NC5=O)C6=O)CC4)CC3)CC2)ccc1Nc1ncc(Cl)c(Nc2ccccc2P(C)(C)=O)n1 (stereo unspecified)
Emax (BaF3 [3]): 99%
